From article PMC6178977 (Advanced functional materials, 2017)

Legend:
[1] = Pyrene fluorescence assay; assay type: physicochemical
How it was run: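 Pyrene served as fluorescent probe across a dilution series of polypeptide or conjugate. The I₁/I₃ ratio (370−373 nm peak over 381−384 nm peak) was plotted against polypeptide concentration. CAC was taken from the sigmoidal transition, which reflects nanoparticle disassembly and release of pyrene into the aqueous phase.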

HCT116 cells = test: In vitro cytotoxicity, 72 h treatment; assay type: cell-based; conditions: Homo sapiens, HCT-116, 72 h
Colo 205 cells = test: In vitro cytotoxicity, 72 h treatment; assay type: cell-based; conditions: Homo sapiens, COLO 205, 72 h
[2] = test system: subcutaneous HCT-116 xenograft; test: Tumor regression in subcutaneous HCT-116 xenograft model; assay type: in vivo, mice
[3] = cited from earlier work

For (VPGAG)160–(YG)6–(CGG)8 [ATBP], the “CAC (critical aggregation concentration)” value [1] was 3.6 µM.
In the case of `Nc1ccn([C@@H]2O[C@H](CO)[C@@H](O)C2(F)F)c(=O)n1` [GEM, gemcitabine], the IC50 (HCT116 cells) is reported as 0.0041 µM, the IC50 (Colo 205 cells) is reported as 0.0464 µM and the “tumor volume lower than PBS treated animals” value ([2]; 12 days after treatment) is reported as ~ 3 fold. The median survival time ([2]; HCT-116 xenograft, 25 mg.kg^−1 day 0, 2, 4, Kaplan–Meier, n=6) was 21 days and the plasma half-life [3] was ~ 10 minutes.
